Publication PMC4238591 (Analytical Chemistry, 2014)
Where “and” joins values, the source holds several entries; their conditions need not be identical. Identical values can stand only once. Like-named read-outs stand apart in the source and are kept apart here.

What was measured:
[1] = SHG isotherm of nonspecific binding of CTB to pure DOPC bilayer; details: entire CTB concentration range examined (0.22 to 13 nM)
[2] = SPR, 120–240 nM CTB, cited from earlier work
[3] = fluorescence; 1 mol % GM1; Hill–Waud model; cited from earlier work
[4] = format: binding, Ovine
[5] = SHCS of PnA binding to 5 mol % GM1-doped DOPC lipid bilayer; set-up: species or system Ovine; details: for equilibrium binding affinity Ka: eq 2
[6] = tested on: N-acetylgalactose receptors on Chinese hamster ovarian (CHO) cells; details: lectin iodination, PnA 10–60 μM, at least 1 h incubation; cited from earlier work
[7] = cited from earlier work
[8] = SHCS of nonspecific binding of PnA to pure DOPC bilayer; details: 0.43, 3 and 12 μM PnA, pure DOPC bilayer without GM1
Summary of the method: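 Data were recorded after steady-state equilibrium on each laser pulse (20 Hz, 50 ms step). For each protein concentration, 20 sets of 5000 points each (1.4 h) were taken. Each set's FFT was multiplied by its complex conjugate, the sets were averaged, and the result was inverse-transformed to give the autocorrelation. Time-zero points were normalized to matching specific-binding data (5 mol % GM1 in DOPC).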

[9] = [PnA] 0.43 μM, 5 mol % GM1, SHCS
[10] = [PnA] 3.0 μM, 5 mol % GM1, SHCS
[11] = [PnA] 12.2 μM, 5 mol % GM1, SHCS

In the case of CTB, the nonspecific binding [1] is listed as “negligible nonspecific binding”, the kon ([2]; 5 mol % GM1-doped lipid bilayer) is listed as 1.27 × 10^6 M^–1·s^–1 and the Kd ([2]; steady-state equilibrium) is listed as 4.61 pM. For the same molecule, the Ka [3] was “(3.2 ± 0.7) × 10^9 M ^–1”, the Kd [3] was 310 pM and the “n (Hill coefficient)” value [3] was 1.9. The koff [4] was 3.6 ± 0.5 ×10^–5 s^–1 and 3.2 ± 0.4 ×10^–5 s^–1 and 2.5 ± 0.2 ×10^–5 s^–1.

B1: PnA: Peanut (Arachis hypogaea) agglutinin, tetrameric lectin that binds specifically to terminal D-galactosyl groups; from Sigma-Aldrich (protein, UniProt P02872 24-273, looked up)
Galactose-binding lectin: AETVSFNFNSFSEGNPAINFQGDVTVLSNGNIQLTNLNKVNSVGRVLYAMPVRIWSSATGNVASFLTSFSFEMKDIKDYDPADGIIFFIAPEDTQIPAGSIGGGTLGVSDTKGAGHFVGVEFDTYSNSEYNDPPTDHVGIDVNSVDSVKTVPWNSVSGAVVKVTVIYDSSTKTLSVAVTNDNGDITTIAQVVDLKAKLPERVKFGFSASGSLGGRQIHLIRSWSFTSTLITTTRRSIDNNEKKIMNMASA
For B1, the adsorption rate ([5]; 0.43 μM PnA, 5 mol % GM1, SHCS) was “(3.7 ± 0.3) × 10^6 M^–1·s^–1”, the desorption rate ([5]; 0.43 μM PnA, 5 mol % GM1, SHCS) was “(1.0 ± 0.2) × 10^–3 s^–1” and the “equilibrium binding affinity Ka” value ([5]; 0.43 μM PnA, SHCS) was “(3.7 ± 0.8) × 10^9 M^–1”. The adsorption rate ([5]; 3 μM PnA, 5 mol % GM1, SHCS) was “(3.9 ± 0.3) × 10^5 M^–1·s^–1”, the desorption rate ([5]; 3 μM PnA, 5 mol % GM1, SHCS) was “(2.2 ± 0.2) × 10^–3 s^–1” and the “equilibrium binding affinity Ka” value ([5]; 3 μM PnA, SHCS) was “(1.7 ± 0.2) × 10^8 M^–1”. For the same molecule, the adsorption rate ([5]; 12 μM PnA, 5 mol % GM1, SHCS) was “(1.1 ± 0.1) × 10^5 M^–1·s^–1”, the desorption rate ([5]; 12 μM PnA, 5 mol % GM1, SHCS) was “(2.7 ± 0.2) × 10^–3 s^–1” and the “equilibrium binding affinity Ka” value ([5]; 12 μM PnA, SHCS) was “(4.1 ± 0.5) × 10^7 M^–1”. For the same molecule, the Ka ([5]; 60 μM PnA, 5 mol % GM1, SHCS) was “(8.4 ± 1.4) × 10^6 M^–1”, the adsorption rate ([5]; 60 μM PnA, 5 mol % GM1, SHCS) was “(3.1 ± 0.3) × 10^4 M^–1·s^–1” and the desorption rate ([5]; 60 μM PnA, 5 mol % GM1, SHCS) was “(3.7 ± 0.5) × 10^–3 s^–1”. For the same molecule, the koff [5, 9] was 1.0 ± 0.2 ×10^–3 s^–1, the kon [5, 9] was 37 ± 3 ×10^5 M^–1·s^–1 and the Ka ([5]; [PnA] 0.43 μM, calculated by eq 2) was 37 ± 8 ×10^8 M^–1. For the same molecule, the koff [5, 10] was 2.2 ± 0.2 ×10^–3 s^–1, the kon [5, 10] was 3.9 ± 0.3 ×10^5 M^–1·s^–1 and the Ka ([5]; [PnA] 3.0 μM, calculated by eq 2) was 1.7 ± 0.2 ×10^8 M^–1. For the same molecule, the koff [5, 11] was 2.7 ± 0.2 ×10^–3 s^–1, the kon [5, 11] was 1.1 ± 0.1 ×10^5 M^–1·s^–1 and the Ka ([5]; [PnA] 12.2 μM, calculated by eq 2) was 0.41 ± 0.05 ×10^8 M^–1. For the same molecule, the Ka [6] was “(4.5 ± 1) × 10^6 M^–1”, the pI [7] was roughly 6 and the nonspecific binding [8] was “negligible nonspecific binding”.
